# From ChEMBL document CHEMBL2021778, “Neurosteroid analogues. 17. Inverted binding orientations of androsterone enantiomers at the steroid potentiation site on γ-aminobutyric acid type A receptors” (J Med Chem, 2012)
# pEC50, pIC50: −log10 of the molar value. Activity calls are given as the source filed them. The calls are words filed in the database; no cut-off is given here.
# Experiments:
# [1] = Displacement of [35S]TBPS from GABAA receptor picrotoxin binding site in rat brain membranes; format: cell membranes
# Oocyte [2] = assay: Modulation of rat alpha1beta2gamma2L GABAA receptor expressed in Xenopus laevis oocytes assessed as potentiation of GABA-induced chloride currents at 10 uM by electrophysiology assay relative to control; format: cell-based
# Oocyte [3] = assay: Modulation of rat alpha1beta2gamma2L GABAA receptor expressed in Xenopus laevis oocytes assessed as potentiation of GABA-induced chloride currents at 1 uM by electrophysiology assay relative to control; format: cell-based
# Oocyte [4] = assay: Modulation of rat alpha1beta2gamma2L GABAA receptor expressed in Xenopus laevis oocytes assessed as […] at 10 uM by electrophysiology assay relative to GABA; format: cell-based
# In short: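 Rat α1β2γ2L receptors in Xenopus oocytes, two-electrode voltage clamp at −70 mV. Current gated directly by 10 μM compound without GABA, expressed as the ratio to the current from 2 μM GABA. At least four oocytes. Mean ± SEM.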
# Oocyte [5] = assay: Modulation of rat alpha1beta2gamma2L GABAA receptor expressed in Xenopus laevis oocytes assessed as potentiation of GABA-induced chloride currents at 0.1 uM by electrophysiology assay relative to control; format: cell-based
# Xenopus laevis [6] = assay: Anesthetic effect on Xenopus laevis tadpole assessed as loss of righting reflex; format: functional, organism-based
# In short: (§1)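 Xenopus laevis tadpoles, N = 10 or more per concentration, at five or more concentrations from 0.01 μM to 30 μM. Loss of righting reflex (LRR) and loss of swimming reflex (LSR) were scored. EC50 and nHill were taken from concentration–response curves. Recovery was checked after an overnight period. Mean ± SEM.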
# Oocyte [7] = assay: Modulation of GABAA receptor alpha1(Q241L)beta2gamma2L mutant expressed in Xenopus laevis oocytes assessed as potentiation of GABA-induced chloride currents at 1 uM by electrophysiology assay; format: cell-based
# In short: (§2)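 Oocytes were coinjected with α1(Q241L) cRNA plus wild-type β2 and γ2L cRNA. Recording was by two-electrode voltage clamp at −70 mV, 2–5 days after injection. Responses to a sequence of compound applications were normalised, 4 oocytes per receptor type.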
# Xenopus laevis [8] = assay: Anesthetic effect on Xenopus laevis tadpole assessed as loss of swimming reflex; format: functional, organism-based; in short: as §1
# Xenopus laevis [9] = species on record: Xenopus laevis; assay: Toxicity in Xenopus laevis tadpole assessed as mortality at 10 uM; format: organism-based; conditions: in vivo
# In short: (§3)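 Tadpoles, 10 per group, exposed at 10 μM. Each animal was scored for swimming reflex, and for death without overnight recovery from loss of swimming reflex. Results are given as the number of animals out of 10.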
# Oocyte [10] = assay: Modulation of GABAA receptor alpha1(Q241L)beta2gamma2L mutant expressed in Xenopus laevis oocytes assessed as potentiation of GABA-induced chloride currents at 0.5 uM by electrophysiology assay; format: cell-based; in short: as §2
# Oocyte [11] = assay: Modulation of rat alpha1beta2gamma2L GABAA receptor expressed in Xenopus laevis oocytes assessed as potentiation of GABA-induced chloride currents at 0.5 uM by electrophysiology assay relative to control; format: cell-based
# Xenopus laevis [12] = assay: Anesthetic effect on Xenopus laevis tadpole assessed as loss of swimming reflex at 10 uM; format: functional, organism-based; in short: as §3
# Rattus norvegicus = species on record: Rattus norvegicus; assay: Displacement of [35S]TBPS from GABAA receptor picrotoxin binding site in rat brain membranes at 10 uM; format: cell membranes
Compound,pIC50 [1],Ratio (Oocyte [2]),Ratio (Oocyte [3]),Ratio (Oocyte [4]),Ratio (Oocyte [5]),pEC50 (Xenopus laevis [6]),Activity (Oocyte [7]),pEC50 (Xenopus laevis [8]),Activity (Xenopus laevis [9]),Activity (Oocyte [10]),Activity (Oocyte [11]),Activity (Xenopus laevis [12]),inhibition (Rattus norvegicus)
"C[C@@]12CC[C@H](O)C[C@H]1CCC1C2CC[C@]2(C)C1CC[C@]21CO1 (single isomer, unassigned)",6.33,26.3,15.9,0.1,2.62,,,,,,,,
C[C@@]12CC[C@H](O)C[C@H]1C[C@@H](OCc1ccccc1)[C@@H]1[C@@H]2CC[C@@]2(C)C(=O)CC[C@@H]12,6.77,25.2,5.74,0.11,1.25,5.92,inactive,5.53,,,,,
C[C@@]12CC[C@H](O)C[C@H]1CC[C@@H]1[C@@H]2[C@H](OCc2ccccc2)C[C@@]2(C)C(=O)CC[C@@H]12,< 5.00,0.6,0.85,0,0.89,5.71,,5.46,Toxic,,,,
"C[C@@]12CCC3C(CC[C@@H]4C[C@@H](O)CC[C@@]34C)C1CCC2=O (single isomer, unassigned)",6.51,18.9,3.66,0.03,1.27,,,,,,,,
C[C@]12CC[C@@H](O)C[C@@H]1CC[C@@H]1[C@@H]2CC[C@@]2(C)[C@H]1CC[C@@]21CO1,6.98,33.7,21.9,0.22,3.11,,,,,,,,
C[C@]12CC[C@@H](O)C[C@@H]1C[C@H](OCc1ccccc1)[C@@H]1[C@@H]2CC[C@@]2(C)[C@H]1CC[C@@]21CO1,5.17,0.77,0.88,0.09,0.83,5.49,,5.10,,,,,
C[C@@]12CC[C@H](O)C[C@H]1C[C@@H](OCc1ccccc1)[C@@H]1[C@@H]2CC[C@]2(C)[C@H]1CC[C@]21CO1,7.28,32.4,20.3,0.22,3.47,6.51,,6.26,,inactive,inactive,,
CC(=O)[C@H]1CC[C@H]2[C@@H]3CC[C@H]4C[C@H](O)CC[C@]4(C)[C@H]3CC[C@]12C [BREXANOLONE],7.13,9.65,3.89,0.37,1.26,,,,,inactive,inactive,,
C[C@]12CC[C@@H](O)C[C@@H]1CC[C@@H]1[C@@H]2CC[C@]2(C)C(=O)CC[C@@H]12 [ANDROSTERONE],6.39,5.44,1.41,0.02,0.97,,,,,,,inactive,
C[C@]12CC[C@@H](O)C[C@@H]1CC[C@@H]1[C@@H]2[C@@H](OCc2ccccc2)C[C@]2(C)C(=O)CC[C@@H]12,6.55,24.4,2.96,0.2,1.08,6.70,inactive,6.06,Toxic,,,,
C[C@]12CC[C@@H](O)C[C@@H]1C[C@H](OCc1ccccc1)[C@@H]1[C@@H]2CC[C@]2(C)C(=O)CC[C@@H]12,< 5.00,0.76,0.9,0,0.97,< 5.00,,,,,,inactive,35%
C[C@]12CC[C@@H](O)C[C@@H]1CC[C@@H]1[C@@H]2[C@@H](OCc2ccccc2)C[C@@]2(C)[C@H]1CC[C@@]21CO1,7.82,31.1,21.2,0.42,2.99,7.15,,6.57,,inactive,inactive,,
C[C@@]12CC[C@H](O)C[C@H]1CC[C@@H]1[C@@H]2[C@H](OCc2ccccc2)C[C@]2(C)[C@H]1CC[C@]21CO1,5.69,3.21,1.3,0.05,1.01,5.58,,5.56,,,,,
